Rows were chosen to be rich in hits. Some 3.7% of all compounds tested hit in one or more screens of this group.
NPY-Y1 antag: NPY-Y1 (human) receptor antagonism. hit rate 1% among 200,000. P25929. HEK293-CNG Y1 cells, membrane potential fluorescence; NPY at EC95, then isoproterenol. inhibition, % at 3.6 µM;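 active = inhibition above the campaign mean inhibition of all tested compounds plus 3 SD, cut at about 20% in these data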;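 also: 0% = DMSO wells given NPY plus isoproterenol and 100% = isoproterenol alone without NPY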
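Test system: HEK293 cells co-expressing NPY Y1 receptor and cyclic-nucleotide gated channel; Also added: NPY (25 nM), isoproterenol (1 µM), Ro 20-1724 (25 µM); Compound dosing: one concentration, 3.6 µM, in 0.4% DMSO; Timing: dye 3 h, compound 60 min room temperature, stimulation 45 min; Technique: Membrane-potential fluorescent dye readout.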
NPY-Y2 antag: blocks the human neuropeptide Y Y2 receptor; inhibition, % at 2.7 µM; NPY-Y2 expressing cells, antagonist mode; AID 793; hit rate 0.99% among 140,000; in the data active = inhibition above about 17%;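 also: 0% = vehicle with agonist challenge and 100% = reference antagonist with challenge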
NPY2 pot ag: potentiates or activates human NPY-Y2 receptor; hit rate 0.45% among 220,000; cells expressing NPY-Y2, potentiator/agonist read-out; activation, % at 3.6 µM; P49146; AID 1359; in the data active = activation above about 27%;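 also: cells stimulated with NPY near EC25 plus isoproterenol at EC100; 0% = vehicle plus submaximal agonist and 100% = vehicle plus saturating agonist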
NPY-Y1 PAM-ag: potentiators or agonists of human neuropeptide Y receptor Y1 | NPY-Y1 expressing cells, potentiator/agonist activation | AID 1304 | activation, % at 3.6 µM | hit rate 0.37% among 220,000; in the data active = activation above about 33%, passing the limit was not always enough;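 also: cells stimulated with NPY at EC10 then isoproterenol at EC100; 0% = low agonist plus stimulus and 100% = saturating agonist plus stimulus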
KCC2 mod: modulates chloride dependent transport by human KCC2; B-score of Tl+ flux slope (higher = more flux/activation; lower = inhibition) at 10 µM; KCC2 cells, thallium flux FluoZin-2 fluorescence; Q9H2X9; hit rate 2.2% among 190,000;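 active = thallium flux slope and its plate-corrected score both differing from the plate sample mean at a set confidence after two filtering rounds, in either direction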;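 also: slope of fluorescence scaled to starting intensity during 10 to 20 s after thallium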
Furin inh: inhibitors of human furin; P09958; purified furin, fluorogenic substrate cleavage; inhibition, % at 20 µM or 30 µM; hit rate 0.061% among 220,000; in the data active = inhibition above about 25%
KCC2 secondary: confirmation of human KCC2 transport modulators; HEK293-KCC2, thallium flux, FluoZin2 fluorescence; stronger effect = higher value; normalised thallium flux (F/F0 slope) at 10 µM; shares compounds with KCC2 mod; hit rate 15% among 3,700;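 active = thallium flux slope above the same plate's solvent-only control mean plus 3 SD; inconclusive = the two replicate wells disagree; inactive = no significant difference from solvent-only control wells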
KCC2 bumet counter: thallium flux despite bumetanide block in KCC2 cells, secondary assay 3. shares compounds with KCC2 mod. HEK293-KCC2 + bumetanide/ouabain, thallium flux FluoZin2; stronger effect = higher value. normalized thallium flux at 10 µM. hit rate 49% among 3,700;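 active = thallium entry rate above the same plate's blocked-transporter control wells by more than 3 SD; inconclusive = the two repeat wells disagree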;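 also: raw slope of fluorescence over initial fluorescence between 10 and 20 s after thallium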
KCC2 sec2: confirmation of human KCC2 transport modulators; normalized thallium flux at 10 µM; hit rate 23% among 3,700; AID 1715; shares compounds with KCC2 mod; HEK293-KCC2, thallium flux FluoZin2 fluorescence; actives lie on both sides; F/F0 rise rate, 10–20 s post-thallium;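 active = thallium flux slope more than 3 SD above or below the plate's solvent-only control mean, mostly below; inconclusive = the two repeat wells disagreed; inactive = no significant shift from solvent-only controls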;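 also: raw slope with 0.1% DMSO as baseline and bumetanide as block control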
HEK293 Tl flux: acts in parental HEK cells, KCC2 counter-screen. shares compounds with KCC2 mod. HEK293 parental cells, thallium flux FluoZin2, ouabain; baseline-ratio fluorescence slope, 10–20 s after thallium. thallium flux rate (normalised fluorescence) at 10 µM. hit rate 46% among 3,700;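 active = thallium flux rate significantly above the same plate's solvent-only control wells, beyond their mean plus 3 SD; inconclusive = the two replicate wells gave conflicting results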
KCC2 retest ouab: modulates human KCC2 on retest with ouabain. raw Tl+ flux slope (below DMSO = inhibition, above = activation) at 10 µM. hit rate 48% among 3,700. HEK293-KCC2, thallium flux FluoZin2 fluorescence; bidirectional: low = inhibitor, high = activator. shares compounds with KCC2 mod;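 active = thallium flux slope beyond 3 SD from same-plate DMSO control mean in most replicates, usually higher, sometimes lower; inconclusive = repeat tests gave conflicting results; inactive = no significant difference from controls in most replicates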;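 also: slope of initial-normalized fluorescence between seconds 10 and 20 after thallium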
HEK293 Tl flux2: parental HEK flux effect, counter-screen 2; shares compounds with KCC2 mod; HEK293 parental, thallium flux FluoZin-2 fluorescence slope; thallium flux slope at 10 µM; hit rate 33% among 3,700; AID 1718;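 active = thallium flux slope above the same plate's solvent-control mean plus 3 SD in both duplicate wells; inconclusive = duplicate wells that disagreed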;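 also: run without ouabain in cells lacking the KCC2 cotransporter; slope of fluorescence scaled to its starting value between 10 and 20 s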
Active calls of the source: *; ? = inconclusive; . = no result shown.

SMILES | NPY-Y1 antag | NPY-Y2 antag | NPY2 pot ag | NPY-Y1 PAM-ag | KCC2 mod | Furin inh | KCC2 secondary | KCC2 bumet counter | KCC2 sec2 | HEK293 Tl flux | KCC2 retest ouab | HEK293 Tl flux2
CCOCCCNC(=O)C(NC(=O)Cc1cccs1)c1ccc(Cl)cc1 (configuration not stated) | -2 | . | 10 | -6 | -0.3 | -18 | . | . | . | . | . | .
Cc1ccc(NC(=O)COC(=O)C2CC2(Cl)Cl)cc1C (configuration not stated) | -3 | . | 8 | -9 | 0.39 | -12 | . | . | . | . | . | .
CCOC(=O)C(C)Oc1cccc2c(=O)n(CC(=O)NCc3ccc(F)cc3)ccc12 (configuration not stated) | . | . | -11 | 7 | 0.54 | -13 | . | . | . | . | . | .
C=C(C)COc1ccc(-c2[nH]ncc2-c2ccccc2)c(O)c1 | -3 | 2 | -2 | 9 | -4.4* | -17 | 0.011 | ? | 0.035 | 0.0073 | 0.023 | 0.01
CCCn1c(=O)c2ccccc2n2c(SCCOc3ccccc3)nnc12 | 8 | 7 | -3 | 6 | -4.9* | -12 | 0.0058 | 0.0028* | ? | 0.0047* | ? | 0.0077*
O=C(CSc1nnc2c(n1)[nH]c1ccccc12)Nc1ccc2c(c1)OCO2 | 9 | 6 | -36 | -6 | -0.71 | -11 | . | . | . | . | . | .
CCCn1c(SCC(N)=O)nc2c(c1=O)C1(CCCC1)Cc1ccccc1-2 | 2 | 3 | -4 | -1 | . | -4 | 0.013* | 0.031* | 0.036 | 0.017* | ? | 0.012*
N#Cc1c(SCC(=O)O)nc(N2CCCCC2)c2c1CCCC2 | 3 | 4 | 9 | 19 | -3.2* | -21 | 0.012 | 0.0062 | 0.033 | 0.0064 | 0.02 | 0.011
Cc1cc([N+](=O)[O-])nn1CC(=O)N1c2ccccc2CC1C (configuration not stated) | -4 | 0 | 8 | -19 | -0.24 | -26 | . | . | . | . | . | .
CCC(Oc1ccccc1)C(=O)Nc1ncc([N+](=O)[O-])s1 (configuration not stated) | 10 | . | -5 | 6 | -2.8* | -15 | 0.0077 | ? | 0.033 | 0.007 | 0.017* | 0.011
CCN(CC)S(=O)(=O)c1cc(OC)c(Cl)cc1OC | 5 | . | -4 | -2 | 0.59 | -23 | . | . | . | . | . | .
N#CC1=C(N)Oc2n[nH]c(-c3cccs3)c2C1c1ccncc1 (configuration not stated) | 7 | . | -8 | 15 | 0.11 | -26 | . | . | . | . | . | .
COc1ccc(N2CCN(C(=O)CN(c3cccc(Br)c3)S(C)(=O)=O)CC2)cc1 | -2 | 5 | 11 | 6 | 0.00086 | -18 | . | . | . | . | . | .
CCC(=O)Nc1nc(-c2ccccc2)ns1 | 4 | 0 | -6 | -13 | 2.5* | -8 | 0.0073 | 0.0045 | 0.032 | 0.0074 | 0.019 | 0.01
CCc1ccc(OCc2nnc(SCC(=O)Nc3cccc(C(=O)N4CCOCC4)c3)o2)cc1 | -4 | 0 | 14 | 3 | -3.4* | -21 | 0.0057 | 0.0046 | 0.029 | 0.0072 | 0.017 | 0.01
CC1CCC2(CC1)C(Nc1cccc(Cl)c1)=NC(=S)N2CC#N (configuration not stated) | 6 | 3 | 4 | -38 | 19* | -14 | 0.0097* | 0.05* | 0.055* | 0.052* | 0.045* | 0.041*
O=C(NCCSCc1ccccc1)c1cc(S(=O)(=O)N2CCOCC2)ccc1F | -2 | 2 | 5 | 11 | -3.8* | -2 | 0.0063 | 0.0051 | 0.026* | 0.0076 | ? | 0.011

Screens deposited in PubChem BioAssay by several laboratories.
